Source: ChEMBL document CHEMBL4033682, “Discovery of indolin-2-one derivatives as potent PAK4 inhibitors: Structure-activity relationship analysis, biological evaluation and molecular docking study” (Bioorg Med Chem, 2017)
Blank lines part the entries; values can stand above or below the compound they belong to. Calls of active or inactive are those of the source. No cut-off for these calls is given here.

Columns and labels:
[1] = target: T1, Serine/threonine-protein kinase PAK 4 (Homo sapiens, UniProt O96013); test: Inhibition of PAK4 (unknown origin) using substrate S2 after 60 mins by HTRF assay
Target sequence in this assay (O96013 whole entry): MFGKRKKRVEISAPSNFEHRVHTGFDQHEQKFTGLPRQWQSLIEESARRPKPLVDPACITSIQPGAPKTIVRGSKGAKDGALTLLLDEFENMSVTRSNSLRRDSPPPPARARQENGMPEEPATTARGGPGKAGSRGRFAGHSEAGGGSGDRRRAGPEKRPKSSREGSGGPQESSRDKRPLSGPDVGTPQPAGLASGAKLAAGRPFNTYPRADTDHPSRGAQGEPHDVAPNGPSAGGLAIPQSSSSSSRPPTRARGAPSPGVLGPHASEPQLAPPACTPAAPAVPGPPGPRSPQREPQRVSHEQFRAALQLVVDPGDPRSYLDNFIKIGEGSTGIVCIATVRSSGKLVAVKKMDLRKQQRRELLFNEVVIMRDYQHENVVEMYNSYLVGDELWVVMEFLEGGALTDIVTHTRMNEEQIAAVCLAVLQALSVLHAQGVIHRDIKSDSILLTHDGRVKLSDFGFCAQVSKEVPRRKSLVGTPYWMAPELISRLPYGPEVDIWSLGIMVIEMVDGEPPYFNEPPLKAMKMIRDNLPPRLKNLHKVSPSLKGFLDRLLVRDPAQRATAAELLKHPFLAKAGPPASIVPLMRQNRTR

A549 [2] = test: Growth inhibition of human A549 cells after 72 hrs by CCK8 assay; type: functional, cell-based; conditions: A549, 72 h
Method in brief: (§1)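 Cells seeded in 96-well plates and exposed to various compound concentrations on the seeding day, cultured 72 h at 37 °C. Proliferation read by CCK-8.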

MCF7 = test: Growth inhibition of human MCF7 cells after 72 hrs by CCK8 assay; type: functional, cell-based; conditions: MCF7, 72 h; method in brief: as §1
HT-1080 = test: Growth inhibition of human HT1080 cells after 72 hrs by CCK8 assay; type: functional, cell-based; conditions: HT-1080, 72 h; method in brief: as §1
A549 [3] = test: Induction of apoptosis in human A549 cells assessed as live cells at 1 uM after 72 hrs by Annexin-V/7AAD staining based flow cytometry (reference value: 93.98%); type: functional
A549 [4] = test: Induction of apoptosis in human A549 cells assessed as early apoptotic cells at 1 uM after 72 hrs by Annexin-V/7AAD staining based flow cytometry (reference value: […]); type: functional
A549 [5] = test: Induction of apoptosis in human A549 cells assessed as late apoptotic cells at 1 uM after 72 hrs by Annexin-V/7AAD staining based flow cytometry (reference value: 2.95%); type: functional
A549 [6] = test: Induction of apoptosis in human A549 cells assessed as necrotic cells at 1 uM after 72 hrs by Annexin-V/7AAD staining based flow cytometry (reference value: 0.65%); type: functional
A549 [7] = test: Induction of apoptosis in human A549 cells assessed as live cells at 5 uM after 72 hrs by Annexin-V/7AAD staining based flow cytometry (reference value: 93.98%); type: functional
A549 [8] = test: Induction of apoptosis in human A549 cells assessed as early apoptotic cells at 5 uM after 72 hrs by Annexin-V/7AAD staining based flow cytometry (reference value: […]); type: functional
A549 [9] = test: Induction of apoptosis in human A549 cells assessed as late apoptotic cells at 5 uM after 72 hrs by Annexin-V/7AAD staining based flow cytometry (reference value: 2.95%); type: functional
A549 [10] = test: Induction of apoptosis in human A549 cells assessed as necrotic cells at 5 uM after 72 hrs by Annexin-V/7AAD staining based flow cytometry (reference value: 0.65%); type: functional
A549 [11] = test: Cell cycle arrest in human A549 cells assessed as accumulation at G1 phase at 1 uM after 72 hrs by propidium iodide staining based flow cytometry (reference value: 44.99%); type: functional
A549 [12] = test: Cell cycle arrest in human A549 cells assessed as accumulation at G2 phase at 1 uM after 72 hrs by propidium iodide staining based flow cytometry (reference value: 17.62%); type: functional
A549 [13] = test: Cell cycle arrest in human A549 cells assessed as accumulation at S phase at 1 uM after 72 hrs by propidium iodide staining based flow cytometry (reference value: 37.39%); type: functional
A549 [14] = test: Cell cycle arrest in human A549 cells assessed as accumulation at G1 phase at 5 uM after 72 hrs by propidium iodide staining based flow cytometry (reference value: 44.99%); type: functional
A549 [15] = test: Cell cycle arrest in human A549 cells assessed as accumulation at G2 phase at 5 uM after 72 hrs by propidium iodide staining based flow cytometry (reference value: 17.62%); type: functional
A549 [16] = test: Cell cycle arrest in human A549 cells assessed as accumulation at S phase at 5 uM after 72 hrs by propidium iodide staining based flow cytometry (reference value: 37.39%); type: functional
A549 [17] = test: Induction of apoptosis in human A549 cells after 72 hrs by Annexin-V/7AAD staining based flow cytometry; type: functional, cell-based
A549 [18] = test: Antimigratory activity against human A549 cells at 5 uM […] by crystal violet staining based transwell chamber assay; type: functional, cell-based
A549 [19] = test: Anti-invasive activity against human A549 cells at 5 uM […] by crystal violet staining based matrigel invasion chamber assay; type: functional, cell-based
[20] = target: T1, Serine/threonine-protein kinase PAK 4; test: Inhibition of PAK4 phosphorylation in human A549 cells after 2 hrs by Western blot analysis; type: cell-based
Method in brief: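 A549 cells treated with indicated dose for 2 h, lysed in SDS sample buffer, resolved by 10% SDS-PAGE, transferred to nitrocellulose, probed for phospho-PAK4 and PAK4 (GAPDH loading control) with HRP-conjugated secondary antibodies, detected by enhanced chemiluminescence.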
Target sequence in this assay (O96013 whole entry, looked up): as the sequence (O96013 whole entry) above

[21] = target: T1, Serine/threonine-protein kinase PAK 4; test: Inhibition of PAK4 in human A549 cells assessed as reduction in LIMK1 phosphorylation after 72 hrs by Western blot analysis; type: cell-based
Target sequence in this assay (O96013 whole entry, looked up): as the sequence (O96013 whole entry) above

[22] = target: T1, Serine/threonine-protein kinase PAK 4; test: Inhibition of PAK4 in human A549 cells assessed as reduction in cofilin phosphorylation after 72 hrs by Western blot analysis; type: cell-based
Target sequence in this assay (O96013 whole entry, looked up): as the sequence (O96013 whole entry) above

SMILES: Cc1cc(C)c(/C=C2\C(=O)Nc3ccc(C(=O)N[C@H](CO)c4ccccc4)cc32)[nH]1
IC50 ([1]; read-out: IC50): 0.027 µM
IC50 ([1]; read-out: pIC50 (converted)): 0.0275 µM
IC50 (A549 [2]): 0.83 µM
IC50 (MCF7): 2.11 µM
IC50 (HT-1080): 6.77 µM
Activity (A549 [3]): 70.56%
Activity (A549 [4]): 8.44%
Activity (A549 [5]): 15.46%
Activity (A549 [6]): 5.14%
Activity (A549 [7]): 26.23%
Activity (A549 [8]): 32.18%
Activity (A549 [9]): 33.22%
Activity (A549 [10]): 8.36%
Activity (A549 [11]): 35.7%
Activity (A549 [12]): 24.37%
Activity (A549 [13]): 39.92%
Activity (A549 [14]): 27.78%
Activity (A549 [15]): 33.75%
Activity (A549 [16]): 38.47%
Activity (A549 [17]): Dose-dependent effect
Activity (A549 [18]): Active
Activity (A549 [19]): Active
inhibition [20]: Dose-dependent effect
inhibition [21]: Dose-dependent effect
inhibition [22]: Dose-dependent effect

SMILES: O=C1Nc2ccc(C(=O)N[C@H](CO)c3ccccc3)cc2/C1=C/c1cnc[nH]1
IC50 (A549 [2]): 3.7 µM
IC50 (MCF7): 10.8 µM
IC50 (HT-1080): 7.9 µM

SMILES: O=C1Nc2cc(F)c(C(=O)N[C@H](CO)c3ccccc3)cc2/C1=C/c1ccc[nH]1
IC50 ([1]; read-out: IC50): 0.718 µM

SMILES: O=C1Nc2ccc(C(=O)N[C@H](CCO)c3ccccc3)cc2/C1=C/c1ccc[nH]1
IC50 ([1]; read-out: IC50): 5.01 µM

SMILES: O=C1Nc2ccc(C(=O)N[C@H](CO)c3ccccc3)cc2/C1=C/c1ccco1 (stereo in doubt)
IC50 ([1]; read-out: IC50): 0.802 µM

SMILES: O=C1Nc2ccc(C(=O)N[C@H](CO)c3ccccc3)cc2/C1=C/c1ccn[nH]1
IC50 ([1]; read-out: IC50): 0.379 µM

SMILES: O=C1Nc2ccc(C(=O)N[C@H](CO)c3ccc(Cl)cc3)cc2/C1=C/c1ccc[nH]1
IC50 ([1]; read-out: IC50): 0.391 µM

SMILES: O=C1Nc2ccc(C(=O)N[C@H](CO)c3ccccc3)cc2C1=Cc1ccccn1
IC50 ([1]; read-out: IC50): > 10 µM

SMILES: Cn1cc(-c2cc3c(cc2C(=O)N[C@H](CO)c2ccccc2)/C(=C/c2ccc[nH]2)C(=O)N3)cn1
IC50 ([1]; read-out: IC50): 1.99 µM

SMILES: O=C1Nc2ccc(C(=O)N[C@H](CO)Cc3ccccc3)cc2/C1=C/c1ccc[nH]1
IC50 ([1]; read-out: IC50): 0.304 µM

SMILES: Cn1nccc1-c1cc2c(cc1C(=O)N[C@H](CO)c1ccccc1)/C(=C/c1ccc[nH]1)C(=O)N2
IC50 ([1]; read-out: IC50): 1.45 µM

SMILES: O=C1Nc2ccc(C(=O)N[C@H](CO)c3ccccc3)cc2/C1=C/c1cccs1
IC50 ([1]; read-out: IC50): 1.29 µM

SMILES: N#Cc1cc2c(cc1C(=O)N[C@H](CO)c1ccccc1)/C(=C/c1ccc[nH]1)C(=O)N2
IC50 ([1]; read-out: IC50): 1.54 µM

SMILES: O=C1Nc2cc(Cl)c(C(=O)N[C@H](CO)c3ccccc3)cc2/C1=C/c1ccc[nH]1
IC50 ([1]; read-out: IC50): 1.42 µM

SMILES: O=C1Nc2ccc(C(=O)N[C@H](CO)c3ccccc3)cc2/C1=C/c1ncc[nH]1
IC50 ([1]; read-out: IC50): 0.281 µM

SMILES: O=C1Nc2cc(Br)c(C(=O)N[C@H](CO)c3ccccc3)cc2/C1=C/c1ccc[nH]1
IC50 ([1]; read-out: IC50): 1.2 µM

Other lines, results leading:

IC50 ([1]; read-out: IC50): 3.15 µM
SMILES: O=C1Nc2ccc(C(=O)NCCCO)cc2/C1=C/c1ccc[nH]1

IC50 ([1]; read-out: IC50): 0.199 µM
SMILES: O=C1Nc2ccc(C(=O)N[C@H](CO)c3ccccc3Cl)cc2/C1=C/c1ccc[nH]1

IC50 ([1]; read-out: IC50): 0.634 µM
SMILES: CC(C)(C)[C@@H](CO)NC(=O)c1ccc2c(c1)/C(=C/c1ccc[nH]1)C(=O)N2

IC50 ([1]; read-out: IC50): 0.022 µM
IC50 ([1]; read-out: pIC50 (converted)): 0.0219 µM
IC50 (A549 [2]): 2.37 µM
IC50 (MCF7): 6.56 µM
IC50 (HT-1080): 0.98 µM
SMILES: O=C1Nc2ccc(C(=O)N[C@H](CO)c3ccccc3)cc2/C1=C/c1ccc[nH]1

IC50 ([1]; read-out: IC50): 2.35 µM
SMILES: CC(C)[C@@H](CO)NC(=O)c1ccc2c(c1)/C(=C/c1ccc[nH]1)C(=O)N2

IC50 ([1]; read-out: IC50): 0.054 µM
SMILES: O=C1Nc2ccc(C(=O)N[C@H](CO)c3ccc(F)cc3)cc2/C1=C/c1ccc[nH]1

IC50 ([1]; read-out: IC50): 1.26 µM
SMILES: O=C1Nc2ccc(C(=O)NCCO)cc2/C1=C/c1ccc[nH]1

IC50 ([1]; read-out: IC50): 3.38 µM
SMILES: O=C1Nc2ccc(C(=O)N[C@@H](CO)c3ccccc3)cc2/C1=C/c1ccc[nH]1
